Experimental data taken from ChEMBL document CHEMBL2040739, “Effect of phosphodiesterase 7 (PDE7) inhibitors in experimental autoimmune encephalomyelitis mice. Discovery of a new chemically diverse family of compounds” (J Med Chem, 2012).
Each block holds one compound with its values, some of them ahead of it. Active and inactive are the calls of the source. No cut-off for these calls is given here.

Tests used:
[1] = biological target: T1, High affinity 3',5'-cyclic-AMP phosphodiesterase 7A (Homo sapiens, UniProt Q13946); assay: Inhibition of human recombinant PDE7A1-mediated [3H]cAMP hydrolysis at 10 uM after 20 mins by scintillation proximity assay
Outline: (§1)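 Scintillation proximity assay with human recombinant full-length enzyme: PDE7A1 or PDE3A at 0.02 unit, or PDE7B at 0.5 unit. Enzyme incubated with 5 nCi [3H]cAMP for 20 min at 30 °C. SPA beads added, shaken 1 h at room temperature, then settled 30 min before counting. Single-point screens at 10 μM run in duplicate. IC50 from a sigmoidal dose−response fit.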

[2] = biological target: T1, High affinity 3',5'-cyclic-AMP phosphodiesterase 7A; assay: Competitive inhibition of human recombinant PDE7A1 using 5 nM to 2 uM cAMP as substrate by Lineweaver-Burk plot analysis
Outline: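 PDE7A1 scintillation proximity assay with unlabeled cAMP varied from 5 nM to 2 μM, against fixed [3H]cAMP tracer. Two inhibitor concentrations tested, with AMP formation measured. Data analysed by Lineweaver−Burk plots. Triplicate measurements, mean ± SEM.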

[3] = biological target: T1, High affinity 3',5'-cyclic-AMP phosphodiesterase 7A; assay: Inhibition of human recombinant PDE7A1-mediated [3H]cAMP hydrolysis after 20 mins by scintillation proximity assay; outline: as §1
[4] = Cytotoxicity against rat microglia cells at 5 to 10 uM after 16 hrs by MTT assay; type: cell-based
Outline: (§2)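 Primary neonatal rat cortical astrocytes or microglia, after 1 week in culture, exposed to compound for 16 h. MTT at 0.5 mg/mL for 4 h, then solubilized in 10% SDS/0.01 M HCl for 12 h in the dark. Absorbance read at 595 nm. Six replications in three experiments.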

[5] = Cytotoxicity against rat astrocytes at 5 to 10 uM after 16 hrs by MTT assay; type: cell-based; settings: astrocyte; outline: as §2
Microglia [6] = assay: Antiinflammatory activity in rat microglia cells assessed as inhibition of LPS-induced nitrite production at 5 to 10 uM incubated for 1 hr prior to LPS-challenge measured after 24 hrs by Griess method; type: functional, cell-based
Outline: (§3)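 Glial cells from neonatal rat cerebral cortex; microglia and astrocytes separated by shaking and cultured 1 week. Purity >98% by OX42 and GFAP staining. Microglia kept with 10 ng/mL GM-CSF. Cells given compound for 1 h, then LPS (10 μg/mL) for 24 h. Nitrite in the supernatant measured by Griess reaction at 492/540 nm. Mean ± SD of six replications in three experiments.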

Astrocyte [7] = assay: Antiinflammatory activity in rat astrocytes assessed as inhibition of LPS-induced nitrite production at 5 to 10 uM incubated for 1 hr prior to LPS-challenge measured after 24 hrs by Griess method; type: functional, cell-based; outline: as §3
[8] = biological target: T2, cGMP-inhibited 3',5'-cyclic phosphodiesterase 3A (Homo sapiens, UniProt Q14432); assay: Inhibition of human recombinant PDE3A-mediated [3H]cAMP hydrolysis at 10 uM after 20 mins by scintillation proximity assay; outline: as §1
[9] = biological target: T2, cGMP-inhibited 3',5'-cyclic phosphodiesterase 3A; assay: Inhibition of human recombinant PDE3A-mediated [3H]cAMP hydrolysis after 20 mins by scintillation proximity assay; outline: as §1
Homo sapiens [10] = species on record: Homo sapiens; assay: Selectivity index, ratio of IC50 for human recombinant PDE7A1 to IC50 for human recombinant PDE3A
Outline: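 Ratio of IC50 values for PDE7A1 and PDE3A, each obtained by scintillation proximity assay with [3H]cAMP for 20 min at 30 °C.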

[11] = biological target: T1, High affinity 3',5'-cyclic-AMP phosphodiesterase 7A; assay: Inhibition of PDE7A1
Microglia [12] = assay: Antiinflammatory activity in rat microglia cells assessed as inhibition of LPS-induced nitrite production at 30 uM incubated for 1 hr prior to LPS-challenge measured after 24 hrs by Griess method; type: functional, cell-based; outline: as §3
Astrocyte [13] = assay: Antiinflammatory activity in rat astrocytes assessed as inhibition of LPS-induced nitrite production at 30 uM incubated for 1 hr prior to LPS-challenge measured after 24 hrs by Griess method; type: functional, cell-based; outline: as §3
[14] = biological target: T3, High affinity 3',5'-cyclic-AMP phosphodiesterase 7A (Mus musculus) (UniProt P70453); assay: Inhibition of PDE7A1 in mouse RAW cells assessed as increase in cAMP level at 10 to 30 uM after 60 mins by enzyme immunoassay; type: cell-based
T3 sequence (whole entry): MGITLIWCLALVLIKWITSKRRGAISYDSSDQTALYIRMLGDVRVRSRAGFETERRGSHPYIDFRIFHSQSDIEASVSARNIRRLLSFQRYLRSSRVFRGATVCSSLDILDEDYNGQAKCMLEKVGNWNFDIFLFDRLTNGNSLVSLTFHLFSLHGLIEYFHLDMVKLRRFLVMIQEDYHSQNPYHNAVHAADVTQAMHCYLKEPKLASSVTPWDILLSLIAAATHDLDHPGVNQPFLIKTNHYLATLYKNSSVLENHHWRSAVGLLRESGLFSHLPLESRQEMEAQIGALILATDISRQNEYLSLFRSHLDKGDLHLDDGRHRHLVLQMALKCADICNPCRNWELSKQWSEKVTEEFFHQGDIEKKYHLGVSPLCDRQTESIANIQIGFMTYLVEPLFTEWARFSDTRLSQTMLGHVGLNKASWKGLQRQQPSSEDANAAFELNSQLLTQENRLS
Outline: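 RAW cells seeded at 3 × 10^4 per well and incubated overnight. Compound added for 60 min at 10 or 30 μM. Intracellular cAMP quantified by enzyme immunoassay kit.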

Homo sapiens [15] = species on record: Homo sapiens; assay: Selectivity index, ratio of IC50 for human recombinant PDE3A to IC50 for human recombinant PDE7A1
[16] = biological target: 3',5'-cyclic-AMP phosphodiesterase 7B (Homo sapiens) (UniProt Q9NP56); assay: Inhibition of human recombinant PDE7B-mediated [3H]cAMP hydrolysis at 10 uM after 20 mins by scintillation proximity assay; outline: as §1
[17] = biological target: 3',5'-cyclic-AMP phosphodiesterase 4B (Homo sapiens, UniProt Q07343); assay: Inhibition of human recombinant PDE4B2 using fluorescein 3',5'-cyclic phosphate after 60 mins by IMAP fluorescence polarization assay
Outline: (§4)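 IMAP fluorescence polarization assay. Human recombinant PDE4B2 or PDE4D3 (0.05 U) incubated with 1 nM fluorescein adenosine 3′,5′-cyclic phosphate for 60 min at ambient temperature. Stopped with IMAP binding reagent and left 1 h before reading FP. IC50 from a sigmoidal dose−response fit.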

[18] = biological target: 3',5'-cyclic-AMP phosphodiesterase 4D (Homo sapiens, UniProt Q08499); assay: Inhibition of human recombinant PDE4D3 using fluorescein 3',5'-cyclic phosphate after 60 mins by IMAP fluorescence polarization assay; outline: as §4
[19] = Permeability across after 2 hrs 30 mins by pig brain lipid membrane based PAMPA-BBB assay; type: ADME; settings: read-out: permeability
Outline: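 PAMPA-BBB assay. Donor wells coated with porcine polar brain lipid in dodecane (20 mg/mL). Compound dissolved in EtOH/PBS pH 7.4; acceptor holds PBS/EtOH 70/30. Sandwich left 2 h 30 min at 25 °C. Concentrations read by UV at 3−5 wavelengths, in three wells and two independent runs. Ten reference drugs included for validation.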

Mus musculus [20] = assay: Antiinflammatory activity in C57BL/6J mouse MOG(35 to 55)-induced experimental autoimmune encephalomyelitis model assessed as inhibition of clinical symptoms at 10 mg/kg, ip dosed daily for 16 days starting at day 5 after disease onset measured on day 32 post-immunization; type: functional, organism-based; set-up: dose 10 mg/kg
Mus musculus [21] = assay: Antiinflammatory activity in C57BL/6J mouse MOG(35 to 55)-induced experimental autoimmune encephalomyelitis model assessed as inhibition of clinical symptoms at 10 mg/kg, ip dosed daily for 26 days starting at day 5 after disease onset measured on day 42 post-immunization; type: functional, organism-based; set-up: dose 10 mg/kg
Mus musculus [22] = assay: Toxicity in C57BL/6J mouse MOG(35 to 55)-induced experimental autoimmune encephalomyelitis model assessed as decrease in body weight at 10 mg/kg, ip dosed daily for 26 days starting at day 5 after disease onset measured on day 42 post-immunization; type: organism-based; set-up: dose 10 mg/kg, route intraperitoneal; settings: in vivo, 624 h

T2 sequence (Q14432 whole entry): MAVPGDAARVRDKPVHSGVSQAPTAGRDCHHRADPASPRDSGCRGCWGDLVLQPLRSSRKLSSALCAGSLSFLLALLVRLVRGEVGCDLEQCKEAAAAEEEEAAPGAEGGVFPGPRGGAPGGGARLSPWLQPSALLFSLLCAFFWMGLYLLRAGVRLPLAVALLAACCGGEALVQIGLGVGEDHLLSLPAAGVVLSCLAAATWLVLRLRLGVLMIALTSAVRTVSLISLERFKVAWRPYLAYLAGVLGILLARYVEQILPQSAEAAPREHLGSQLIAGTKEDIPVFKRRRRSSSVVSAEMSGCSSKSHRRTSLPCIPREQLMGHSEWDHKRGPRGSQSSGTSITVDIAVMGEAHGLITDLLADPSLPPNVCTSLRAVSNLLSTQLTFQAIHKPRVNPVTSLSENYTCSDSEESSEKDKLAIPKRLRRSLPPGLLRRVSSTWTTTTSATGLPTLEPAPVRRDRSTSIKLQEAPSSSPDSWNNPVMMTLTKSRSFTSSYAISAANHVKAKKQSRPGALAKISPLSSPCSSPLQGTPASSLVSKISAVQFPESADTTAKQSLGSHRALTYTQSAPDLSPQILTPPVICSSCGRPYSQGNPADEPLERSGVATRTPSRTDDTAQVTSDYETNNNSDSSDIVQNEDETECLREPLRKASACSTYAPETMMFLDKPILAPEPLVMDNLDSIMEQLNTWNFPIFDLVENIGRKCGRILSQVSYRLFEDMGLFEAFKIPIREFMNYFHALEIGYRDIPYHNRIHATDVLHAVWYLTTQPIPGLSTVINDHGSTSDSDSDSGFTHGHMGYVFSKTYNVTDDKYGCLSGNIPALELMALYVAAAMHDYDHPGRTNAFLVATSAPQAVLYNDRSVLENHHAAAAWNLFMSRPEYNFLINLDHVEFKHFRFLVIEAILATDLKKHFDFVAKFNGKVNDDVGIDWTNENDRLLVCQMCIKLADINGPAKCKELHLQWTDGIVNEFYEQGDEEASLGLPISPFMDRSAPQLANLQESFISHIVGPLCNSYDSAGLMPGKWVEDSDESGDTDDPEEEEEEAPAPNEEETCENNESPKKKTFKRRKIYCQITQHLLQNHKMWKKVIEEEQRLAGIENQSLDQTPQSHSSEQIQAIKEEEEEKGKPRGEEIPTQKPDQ
T1 sequence (Q13946 whole entry): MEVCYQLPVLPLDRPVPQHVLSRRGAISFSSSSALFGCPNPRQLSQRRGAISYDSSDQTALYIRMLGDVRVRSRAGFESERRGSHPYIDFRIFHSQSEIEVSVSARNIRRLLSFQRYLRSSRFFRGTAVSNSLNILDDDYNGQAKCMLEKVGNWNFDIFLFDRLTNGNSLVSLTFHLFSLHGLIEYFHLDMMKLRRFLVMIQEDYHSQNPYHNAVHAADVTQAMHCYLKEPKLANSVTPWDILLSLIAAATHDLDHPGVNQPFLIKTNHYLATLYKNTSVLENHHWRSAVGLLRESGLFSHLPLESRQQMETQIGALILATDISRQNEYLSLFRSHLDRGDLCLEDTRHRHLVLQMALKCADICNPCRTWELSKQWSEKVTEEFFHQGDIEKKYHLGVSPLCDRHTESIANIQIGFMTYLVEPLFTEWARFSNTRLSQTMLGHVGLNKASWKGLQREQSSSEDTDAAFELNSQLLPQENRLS
3',5'-cyclic-AMP phosphodiesterase 4B, sequence (Q07343 whole entry): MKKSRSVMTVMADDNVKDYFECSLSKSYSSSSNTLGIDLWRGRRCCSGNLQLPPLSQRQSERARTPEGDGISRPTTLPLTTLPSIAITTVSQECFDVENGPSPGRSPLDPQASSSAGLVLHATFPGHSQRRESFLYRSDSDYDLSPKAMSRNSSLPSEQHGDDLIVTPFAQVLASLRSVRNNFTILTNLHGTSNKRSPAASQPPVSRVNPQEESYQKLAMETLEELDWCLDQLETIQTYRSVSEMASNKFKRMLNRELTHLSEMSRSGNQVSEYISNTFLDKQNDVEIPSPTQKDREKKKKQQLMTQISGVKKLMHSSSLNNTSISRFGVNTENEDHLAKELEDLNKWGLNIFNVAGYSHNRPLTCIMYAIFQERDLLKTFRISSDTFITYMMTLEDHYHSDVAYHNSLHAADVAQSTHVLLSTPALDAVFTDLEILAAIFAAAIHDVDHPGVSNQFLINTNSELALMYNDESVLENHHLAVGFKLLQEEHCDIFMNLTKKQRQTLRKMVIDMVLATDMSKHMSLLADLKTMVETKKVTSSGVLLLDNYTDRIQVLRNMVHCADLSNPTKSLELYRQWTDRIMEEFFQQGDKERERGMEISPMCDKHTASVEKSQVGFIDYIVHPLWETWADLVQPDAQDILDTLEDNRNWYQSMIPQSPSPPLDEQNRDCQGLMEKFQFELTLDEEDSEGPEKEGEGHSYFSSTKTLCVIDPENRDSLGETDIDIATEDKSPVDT
3',5'-cyclic-AMP phosphodiesterase 7B (Homo sapiens), sequence (Q9NP56 whole entry): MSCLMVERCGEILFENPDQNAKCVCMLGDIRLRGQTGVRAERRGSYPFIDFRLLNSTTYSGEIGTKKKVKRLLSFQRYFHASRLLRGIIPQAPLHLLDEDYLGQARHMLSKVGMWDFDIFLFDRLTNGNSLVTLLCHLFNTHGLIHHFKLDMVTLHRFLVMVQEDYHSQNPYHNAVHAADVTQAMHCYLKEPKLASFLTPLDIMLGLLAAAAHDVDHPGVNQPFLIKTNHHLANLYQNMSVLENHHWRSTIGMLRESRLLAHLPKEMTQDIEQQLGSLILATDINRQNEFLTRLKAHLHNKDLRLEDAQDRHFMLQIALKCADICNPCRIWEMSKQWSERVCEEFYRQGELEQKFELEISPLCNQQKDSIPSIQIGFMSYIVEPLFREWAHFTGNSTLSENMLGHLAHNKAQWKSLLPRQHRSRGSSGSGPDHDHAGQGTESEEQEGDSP
3',5'-cyclic-AMP phosphodiesterase 4D, sequence (Q08499 whole entry): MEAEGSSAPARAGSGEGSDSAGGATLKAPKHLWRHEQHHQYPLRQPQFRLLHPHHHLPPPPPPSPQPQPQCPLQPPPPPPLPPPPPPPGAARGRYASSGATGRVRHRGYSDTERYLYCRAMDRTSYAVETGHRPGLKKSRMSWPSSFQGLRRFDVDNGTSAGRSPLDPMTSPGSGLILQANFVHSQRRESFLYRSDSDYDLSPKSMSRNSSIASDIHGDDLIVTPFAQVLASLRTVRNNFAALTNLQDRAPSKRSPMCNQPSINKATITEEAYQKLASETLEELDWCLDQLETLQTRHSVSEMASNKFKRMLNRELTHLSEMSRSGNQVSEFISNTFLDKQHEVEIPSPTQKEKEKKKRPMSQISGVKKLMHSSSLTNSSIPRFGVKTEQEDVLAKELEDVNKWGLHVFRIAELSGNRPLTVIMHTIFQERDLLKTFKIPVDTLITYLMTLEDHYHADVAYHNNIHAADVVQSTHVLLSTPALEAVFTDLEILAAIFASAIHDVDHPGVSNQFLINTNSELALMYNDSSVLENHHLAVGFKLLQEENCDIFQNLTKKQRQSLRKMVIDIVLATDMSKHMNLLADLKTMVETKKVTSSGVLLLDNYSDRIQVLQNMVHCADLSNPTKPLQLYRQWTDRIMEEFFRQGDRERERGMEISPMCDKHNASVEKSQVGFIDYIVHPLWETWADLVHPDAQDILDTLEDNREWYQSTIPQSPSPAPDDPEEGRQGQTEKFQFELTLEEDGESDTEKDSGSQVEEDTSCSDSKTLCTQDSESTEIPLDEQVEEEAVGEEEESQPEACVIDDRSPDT

SMILES: CCOC(=O)c1sc(NC(=O)C(CC)OC(=O)C(CC(C)C)NC(=O)c2ccccc2)nc1C (stereo not given)
IC50 [11]: 0.86 µM

SMILES: COc1ccc(C2CNC(=O)C2)cc1OC1CCCC1 (stereo not given)
Activity (Microglia [12]): Active
Activity (Astrocyte [13]): Active

SMILES: Cc1ccc([N+](=O)[O-])cc1S(=O)(=O)N(C)C
IC50 [3]: 0.09 µM
Activity (Microglia [12]): Active
Activity (Astrocyte [13]): Active
inhibition [14]: Active

SMILES: CCOc1cc(COC(=O)c2ccc(-c3ccc([N+](=O)[O-])cc3)o2)cc(OCC)c1OCC
inhibition [1]: 29.2%

SMILES: CCOc1cc(C(=O)OCc2ccc(-c3ccc(Cl)cc3Cl)o2)cc(OCC)c1OCC
inhibition [1]: 3.7%

SMILES: COc1cc(C(=O)OCc2ccc(-c3ccc([N+](=O)[O-])cc3)o2)cc(OC)c1OC
inhibition [1]: 49.5%
IC50 [3]: 33.4 µM

SMILES: CCOc1cc(C(=O)OCc2ccc(-c3ccc([N+](=O)[O-])cc3C)o2)cc(OCC)c1OCC
IC50 [11]: 0.58 µM
inhibition [1]: 29%

SMILES: CCOc1cc(COC(=O)c2ccc(-c3ccc(Cl)cc3Cl)o2)cc(OCC)c1OCC
inhibition [1]: 31.1%

The next lines start with results.

inhibition [1]: 70.5%
Ki [2]: 7.22 µM
IC50 [3]: 3.2 µM
inhibition [8]: 49.6%
IC50 [9]: 3.9 µM
Ratio IC50 (Homo sapiens [10]): 0.82
SMILES: COc1cc(CNC(=O)c2ccc(-c3ccc(C)cc3[N+](=O)[O-])o2)cc(OC)c1OC
Activity [4]: Non-toxic
Activity [5]: Non-toxic
Activity (Microglia [6]): Active
Activity (Astrocyte [7]): Active

inhibition [1]: 48%
IC50 [3]: 14.1 µM
inhibition [8]: 57.1%
IC50 [9]: 3.4 µM
Ratio IC50 (Homo sapiens [10]): 4.15
SMILES: COc1cc(COC(=O)c2ccc(-c3ccc([N+](=O)[O-])cc3)o2)cc(OC)c1OC
Activity [4]: Non-toxic
Activity [5]: Non-toxic
Activity (Microglia [6]): Active
Activity (Astrocyte [7]): Active

inhibition [1]: 14%
SMILES: COc1ccc(-c2ccc(C(=O)OCc3cc(OC)c(OC)c(OC)c3)o2)cc1

inhibition [1]: 57.9%
Ki [2]: 5.91 µM
IC50 [3]: 5.17 µM
inhibition [8]: 46.1%
IC50 [9]: 54.6 µM
Ratio IC50 (Homo sapiens [10]): 0.09
Ratio IC50 (Homo sapiens [15]): 10
inhibition [16]: 23.2%
IC50 [17]: 12.4 µM
IC50 [18]: 66.3 µM
inhibition [14]: Active
Papp at 2.5 h [19]: 8.1 ×10⁻⁶ cm/s
SMILES: COc1cc(COC(=O)c2ccc(-c3ccccc3)o2)cc(OC)c1OC
Activity [4]: Non-toxic
Activity [5]: Non-toxic
Activity (Microglia [6]): Active
Activity (Astrocyte [7]): Active
Activity (Mus musculus [20]): Active
Activity (Mus musculus [21]): inactive
Activity (Mus musculus [22]): Toxic

inhibition [1]: 54.9%
IC50 [3]: 2.63 µM
inhibition [8]: 74.9%
IC50 [9]: 1.8 µM
Ratio IC50 (Homo sapiens [10]): 1.44
SMILES: COc1cc(COC(=O)c2ccc(-c3ccccc3C(F)(F)F)o2)cc(OC)c1OC
Activity [4]: Non-toxic
Activity [5]: Non-toxic
Activity (Microglia [6]): Active
Activity (Astrocyte [7]): Active

inhibition [1]: 8%
SMILES: COc1cc(COC(=O)c2ccc(-c3cc(C(F)(F)F)ccc3Cl)o2)cc(OC)c1OC

inhibition [1]: 30.7%
SMILES: COc1cc(COC(=O)c2ccc(-c3ccc(C)cc3)o2)cc(OC)c1OC

inhibition [1]: 23.5%
SMILES: COc1cc(CNC(=O)c2ccc(-c3cccc(C(F)(F)F)c3)o2)cc(OC)c1OC
